Consider 49 variants from the RNAGym collection of RNA variant scans (doi:10.1002/anie.201605470).

The labels stand for the following.
B1: Osa-1-4 twister ribozyme (parent)
chain: CCGCCUAACACUGCCAAUGCCGGUCCCAAGCCCGGAUAAAAGUGGAGGGGGCGG

The variants in the series derive from B1. The series can be described thus: self-cleavage, relative activity (ratio to wild type); higher = more cleavage; co-transcriptional. In short, it runs like this:
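In vitro transcription at 37 °C for 2 h allowed the twister ribozyme to cleave itself as it was made. Its 54-nucleotide Oryza sativa template had been synthesised with 97 % wild-type base and 1 % of each other base at the 48 positions downstream of the cleavage site. A template-switching oligonucleotide was used for reverse transcription, followed by PCR amplification and deep sequencing. Whether reads carried upstream sequence set the cleavage status, and relative activity is the fraction cleaved normalised to wild type.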
As to CCGCCUAACACUGCCAAUGCCGGUCCGAAGCCCGGAUAAAAGUGGAGGGGGAGG [C27G C52A], the self-cleavage came out at 0.08. The figure for CCGCCUAACACUGCCAAUGCCGGUCCGAAGCCCGGAUAAAAGUGGAGGGGGGGG [C27G C52G] is 0.14; for CCGCCUAACACUGCCAAUGCCGGUCCGAAGCCCGGAUAAAAGUGGAGGGGGUGG [C27G C52U] it is 0.16; for CCGCCUAACACUGCCAAUGCCGGUCCAAAGCCCGGAUAAAAGAGGAGGGGGCGG [C27A U43A] it is 0.1.

Regarding CCGCCUAACACUGCCAAUGCCGGUCCAAAGCCCGGAUAAAAGCGGAGGGGGCGG [C27A U43C], the self-cleavage was 0.1. The figure for CCGCCUAACACUGCCAAUGCCGGUCCAAAGCCCGGAUAAAAGGGGAGGGGGCGG [C27A U43G] is 0.15; for CCGCCUAACACUUCCAAUGCCGGUCCGAAGCCCGGAUAAAAGUGGAGGGGGCGG [C27G G13U] it is 0.01.

Consider CCGCCUAACACUCCCAAUGCCGGUCCGAAGCCCGGAUAAAAGUGGAGGGGGCGG [C27G G13C], for which the self-cleavage is 0.01. For CCGCCUAACACUACCAAUGCCGGUCCGAAGCCCGGAUAAAAGUGGAGGGGGCGG [C27G G13A], the self-cleavage is 0.03.

Consider CCGCCUAACACUGCCAAUGCCGGUCCGAAGUCCGGAUAAAAGUGGAGGGGGCGG [C27G C31U], for which the self-cleavage was found to be 0.06. The figure for CCGCCUAACACUGCCAAUGCCGGUCCGAAGGCCGGAUAAAAGUGGAGGGGGCGG [C27G C31G] is 0.06.

Regarding CCGCCUAACACUGCCAAUGCCGGUCCGAAGACCGGAUAAAAGUGGAGGGGGCGG [C27G C31A], the self-cleavage stood at 0.01. For CCGCCUAACACUGCCAAUGCCGGUCCGAAGCGCGGAUAAAAGUGGAGGGGGCGG [C27G C32G] the value was 0.05; for CCGCCUAACACUGCCAAUGCCGGUCCGAAGCACGGAUAAAAGUGGAGGGGGCGG [C27G C32A], 0.02; for CCGCCUAACACUGCCAAUGCCGGUCCGAAGCUCGGAUAAAAGUGGAGGGGGCGG [C27G C32U], 0.05. In the case of CCGCCUAACACUGCCAAUGCCGGUCCAAAGCCCGGAUAAAAGUGGAGGGGGCGC [C27A G54C], the self-cleavage was 0.11. The figure for CCGCCUAACACUGCCAAUGCCGGUCCAAAGCCCGGAUAAAAGUGGAGGGGGCGA [C27A G54A] is 0.12; for CCGCCUAACACUGCCAAUGCCGGUCCAAAGCCCGGAUAAAAGUGGAGGGGGCGU [C27A G54U] it is 0.35. The figure for CCGCCUAACACUGCCAAUGCCGUUCCGAAGCCCGGAUAAAAGUGGAGGGGGCGG [C27G G23U] is 0.02; for CCGCCUAACACUGCCAAUGCCGAUCCGAAGCCCGGAUAAAAGUGGAGGGGGCGG [C27G G23A] it is 0.05; for CCGCCUAACACUGCCAAUGCCGCUCCGAAGCCCGGAUAAAAGUGGAGGGGGCGG [C27G G23C] it is 0.03. The figure for CCGCCUAACACUGCCAAUGCCGGUCCGAAGCCCGGAUAAAAGUGGAGGGGGCGG [C27G] is 0.13. In the case of CCGCCUAAAACUGCCAAUGCCGGUCCGAAGCCCGGAUAAAAGUGGAGGGGGCGG [C27G C9A], the self-cleavage was 0.03. For the variant CCGCCUAAUACUGCCAAUGCCGGUCCGAAGCCCGGAUAAAAGUGGAGGGGGCGG [C27G C9U], the self-cleavage was 0.05. For CCGCCUAAGACUGCCAAUGCCGGUCCGAAGCCCGGAUAAAAGUGGAGGGGGCGG [C27G C9G] the value was 0.07; for CCGCCUAACACUGCCAAUGCCGGUCCGAAACCCGGAUAAAAGUGGAGGGGGCGG [C27G G30A], 0.02; for CCGCCUAACACUGCCAAUGCCGGUCCAAAGCCCGGAUAAAAGUGGAGGGGGCCG [C27A G53C], 0.05. For CCGCCUAACACUGCCAAUGCCGGUCCAAAGCCCGGAUAAAAGUGGAGGGGGCUG [C27A G53U] the value was 0.06. For CCGCCUAACACUGCCAAGGCCGGUCCAAAGCCCGGAUAAAAGUGGAGGGGGCGG [C27A U18G] the value was 0.34. Turning to CCGCCUAACACUGCCAAAGCCGGUCCAAAGCCCGGAUAAAAGUGGAGGGGGCGG [C27A U18A], the self-cleavage came out at 0.27. The figure for CCGCCUAACACUGCCAACGCCGGUCCAAAGCCCGGAUAAAAGUGGAGGGGGCGG [C27A U18C] is 0.26; for CCGCCUAACACUGCCAAUGCCCGUCCGAAGCCCGGAUAAAAGUGGAGGGGGCGG [C27G G22C] it is 0.03. For CCGCCUAACACUGCCAAUGCCUGUCCGAAGCCCGGAUAAAAGUGGAGGGGGCGG [C27G G22U] the value was 0.04. For CCGCCUAACACUGCCAAUGCCAGUCCGAAGCCCGGAUAAAAGUGGAGGGGGCGG [C27G G22A], the self-cleavage was 0.05. For CCGCCUAACACUGCCAAUGCCGGUCCAAAGCCCGGAAAAAAGUGGAGGGGGCGG [C27A U37A], the self-cleavage stood at 0.26. The figure for CCGCCUAACACUGCCAAUGCCGGUCCAAAGCCCGGAGAAAAGUGGAGGGGGCGG [C27A U37G] is 0.42; for CCGCCUAACACUGCCAAUGCCGGUCCAAAGCCCGGACAAAAGUGGAGGGGGCGG [C27A U37C] it is 0.32; for CCGCCUAACACUGCCAAUGCCGGUCCGAAGCCUGGAUAAAAGUGGAGGGGGCGG [C27G C33U] it is 0.05. For CCGCCUAACACUGCCAAUGCCGGUCCGAAGCCGGGAUAAAAGUGGAGGGGGCGG [C27G C33G] the value was 0.05. For CCGCCUAACACUGCCAAUGCCGGUCCGAAGCCAGGAUAAAAGUGGAGGGGGCGG [C27G C33A] the value was 0.03; for CCGCCUAACACCGCCAAUGCCGGUCCAAAGCCCGGAUAAAAGUGGAGGGGGCGG [C27A U12C], 0.06. On to CCGCCUAACACGGCCAAUGCCGGUCCAAAGCCCGGAUAAAAGUGGAGGGGGCGG [C27A U12G], for which the self-cleavage was 0.11. For the variant CCGCCUAACACAGCCAAUGCCGGUCCAAAGCCCGGAUAAAAGUGGAGGGGGCGG [C27A U12A], the self-cleavage turned out to be 0.07. The figure for CCGCCUAACACUGCCAAUACCGGUCCGAAGCCCGGAUAAAAGUGGAGGGGGCGG [C27G G19A] is 0.06. As to CCGCCUAACACUGCCAAUCCCGGUCCGAAGCCCGGAUAAAAGUGGAGGGGGCGG [C27G G19C], the self-cleavage is 0.03. The figure for CCGCCUAACACUGCCAAUUCCGGUCCGAAGCCCGGAUAAAAGUGGAGGGGGCGG [C27G G19U] is 0.04. For CCGCCUAACACUGCCAAUGCCGGACCAAAGCCCGGAUAAAAGUGGAGGGGGCGG [C27A U24A] the value was 0.04. The figure for CCGCCUAACACUGCCAAUGCCGGGCCAAAGCCCGGAUAAAAGUGGAGGGGGCGG [C27A U24G] is 0.02; for CCGCCUAACACUGCCAAUGCCGGCCCAAAGCCCGGAUAAAAGUGGAGGGGGCGG [C27A U24C] it is 0.06.
